Results as given in ChEMBL document CHEMBL1124369, “Pyrido[3,4-e]-1,2,4-triazines and related heterocycles as potential antifungal agents” (1989).
≈ marks a conversion by molar mass, not a printed value.

Experiments:
[1] = test system: Kluyveromyces marxianus; assay: Antifungal activity against Candida pseudotropicalis; Range is 8-16; assay type: functional
Summary of the method: (§1)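 Agar dilution MIC. Twofold serial drug dilutions in yeast nitrogen base medium with 1% dextrose, 0.15% asparagine and 1.5% agar. Agar surfaces inoculated using a Steers multiple inocula replicator, then incubated at 35 °C for 24-48 h. MIC was recorded as the lowest concentration inhibiting visible growth. Amphotericin B, miconazole and nystatin served as controls.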

[2] = test system: Aspergillus niger; assay: Antifungal activity against Aspergillus niger; assay type: functional; summary of the method: as §1
[3] = test system: Trichophyton rubrum; assay: Antifungal activity against Trichophyton rubrum; assay type: functional; summary of the method: as §1
[4] = test system: Candida parapsilosis; assay: Antifungal activity against Candida parapsilosis; assay type: functional; summary of the method: as §1
[5] = test system: Candida tropicalis; assay: Antifungal activity against Candida tropicalis; Range is 8-32; assay type: functional; summary of the method: as §1
[6] = test system: Trichophyton benhamiae; assay: Antifungal activity against Trichophyton mentagrophytes; assay type: functional, trychophyton mentagrophytes; summary of the method: as §1
[7] = test system: Candida albicans; assay: Antifungal activity against Candida albicans; Range is 8-16; assay type: functional; summary of the method: as §1
[8] = test system: Candida albicans; assay: Antifungal activity against Candida stellatoidea; assay type: functional; summary of the method: as §1
[9] = test system: Diutina rugosa; assay: Antifungal activity against Candida rugosa; assay type: functional; summary of the method: as §1
[10] = test system: Trichophyton rubrum; assay: Antifungal activity against Trichophyton rubrum; Range is 2-4; assay type: functional; summary of the method: as §1
[11] = test system: Aspergillus niger; assay: Antifungal activity against Aspergillus niger; Range is 16-32; assay type: functional; summary of the method: as §1
[12] = test system: Mucor fragilis; assay: Antifungal activity against Mucor fragilis; assay type: functional; summary of the method: as §1
[13] = test system: Candida albicans; assay: Antifungal activity against Candida albicans; assay type: functional; summary of the method: as §1
[14] = test system: Candida tropicalis; assay: Antifungal activity against Candida tropicalis; Range is 8-16; assay type: functional; summary of the method: as §1
[15] = test system: Candida tropicalis; assay: Antifungal activity against Candida tropicalis; assay type: functional; summary of the method: as §1
[16] = test system: Kluyveromyces marxianus; assay: Antifungal activity against Candida pseudotropicalis; assay type: functional; summary of the method: as §1
[17] = test system: Trichophyton rubrum; assay: Antifungal activity against Trichophyton rubrum; Range is 4-8; assay type: functional; summary of the method: as §1
[18] = test system: Candida albicans; assay: Antifungal activity against Candida albicans; Range is 16-32; assay type: functional; summary of the method: as §1
[19] = test system: Aspergillus niger; assay: Antifungal activity against Aspergillus niger; Range is 32-64; assay type: functional; summary of the method: as §1
[20] = test system: Trichophyton benhamiae; assay: Antifungal activity against Trichophyton mentagrophytes; Range is 32-64; assay type: functional, trychophyton mentagrophytes; summary of the method: as §1
[21] = test system: Trichophyton rubrum; assay: Antifungal activity against Trichophyton rubrum; Range is 32-64; assay type: functional; summary of the method: as §1
[22] = test system: Trichophyton benhamiae; assay: Antifungal activity against Trichophyton mentagrophytes; Range is 16-32; assay type: functional; conditions: trychophyton mentagrophytes
[23] = test system: Trichophyton rubrum; assay: Antifungal activity against Trichophyton rubrum; Range is 8-32; assay type: functional
[24] = test system: Candida albicans; assay: Antifungal activity against Candida albicans; Range is 64-128; assay type: functional; summary of the method: as §1
[25] = test system: Aspergillus niger; assay: Antifungal activity against Aspergillus niger; Range is 64-128; assay type: functional; summary of the method: as §1
[26] = test system: Trichophyton benhamiae; assay: Antifungal activity against Trichophyton mentagrophytes; Range is 64-128; assay type: functional, trychophyton mentagrophytes; summary of the method: as §1

Cc1nnc2ccnc(C)c2n1
MIC [1]: 8 µg/mL (≈ 49.9 µM)
MIC [2]: 64 µg/mL (≈ 400 µM)
MIC [3]: 8 µg/mL (≈ 49.9 µM)
MIC ([4]; Lodderomyces parapsilosis): 128 µg/mL (≈ 799 µM)
MIC [5]: 8 µg/mL (≈ 49.9 µM)
MIC [6]: 8 µg/mL (≈ 49.9 µM)
MIC [7]: 8 µg/mL (≈ 49.9 µM)

c1ccc(-c2nnc3ccncc3n2)cc1
MIC [1]: 8 µg/mL (≈ 38.4 µM)
MIC [8]: 16 µg/mL (≈ 76.8 µM)
MIC [9]: 32 µg/mL (≈ 154 µM)
MIC ([4]; Lodderomyces parapsilosis): 16 µg/mL (≈ 76.8 µM)
MIC [10]: 2 µg/mL (≈ 9.61 µM)
MIC [11]: 16 µg/mL (≈ 76.8 µM)
MIC [12]: > 128 µg/mL
MIC [13]: 16 µg/mL (≈ 76.8 µM)
MIC [6]: 8 µg/mL (≈ 38.4 µM)
MIC [14]: 8 µg/mL (≈ 38.4 µM)

c1cnc2nncnc2c1
MIC [15]: 64 µg/mL (≈ 484 µM)
MIC [3]: 32 µg/mL (≈ 242 µM)
MIC ([4]; Lodderomyces parapsilosis): 32 µg/mL (≈ 242 µM)
MIC [11]: 16 µg/mL (≈ 121 µM)
MIC [13]: 64 µg/mL (≈ 484 µM)
MIC [6]: 32 µg/mL (≈ 242 µM)
MIC [16]: 32 µg/mL (≈ 242 µM)

Cc1nnc2ccncc2n1
MIC [15]: 8 µg/mL (≈ 54.7 µM)
MIC [17]: 4 µg/mL (≈ 27.4 µM)
MIC [8]: 32 µg/mL (≈ 219 µM)
MIC [9]: 16 µg/mL (≈ 109 µM)
MIC ([4]; Lodderomyces parapsilosis): 16 µg/mL (≈ 109 µM)
MIC [11]: 16 µg/mL (≈ 109 µM)
MIC [12]: 16 µg/mL (≈ 109 µM)
MIC [6]: 16 µg/mL (≈ 109 µM)
MIC [7]: 8 µg/mL (≈ 54.7 µM)
MIC [16]: 8 µg/mL (≈ 54.7 µM)

CCCCCCCCCCCCCCCCCc1nnc2ccncc2n1
MIC [15]: 128 µg/mL (≈ 345 µM)
MIC [8]: > 128 µg/mL
MIC [2]: 128 µg/mL (≈ 345 µM)
MIC [9]: > 128 µg/mL
MIC [12]: 128 µg/mL (≈ 345 µM)
MIC [13]: 128 µg/mL (≈ 345 µM)
MIC [16]: 128 µg/mL (≈ 345 µM)

Cc1nc(C)c2nc(-c3ccc(F)cc3)nnc2c1N
MIC [15]: > 128 µg/mL
MIC [8]: > 128 µg/mL
MIC [2]: > 128 µg/mL
MIC [9]: > 128 µg/mL
MIC [3]: 128 µg/mL (≈ 475 µM)
MIC ([4]; Lodderomyces parapsilosis): > 128 µg/mL
MIC [12]: 128 µg/mL (≈ 475 µM)
MIC [13]: > 128 µg/mL
MIC [6]: 128 µg/mL (≈ 475 µM)

c1ccc2nc(-c3nnc4ccncc4n3)cnc2c1
MIC [15]: 8 µg/mL (≈ 30.7 µM)
MIC [8]: 32 µg/mL (≈ 123 µM)
MIC [2]: 32 µg/mL (≈ 123 µM)
MIC [9]: 32 µg/mL (≈ 123 µM)
MIC [12]: 32 µg/mL (≈ 123 µM)
MIC [13]: 8 µg/mL (≈ 30.7 µM)
MIC [16]: 8 µg/mL (≈ 30.7 µM)

FC(F)(F)c1nnc2ccncc2n1
MIC [15]: 32 µg/mL (≈ 160 µM)
MIC [1]: 8 µg/mL (≈ 40 µM)
MIC [8]: 16 µg/mL (≈ 80 µM)
MIC [2]: 32 µg/mL (≈ 160 µM)
MIC [9]: 16 µg/mL (≈ 80 µM)
MIC [18]: 16 µg/mL (≈ 80 µM)
MIC [12]: 8 µg/mL (≈ 40 µM)

c1cnc(-c2nnc3ccncc3n2)cn1
MIC [15]: 64 µg/mL (≈ 304 µM)
MIC [8]: 64 µg/mL (≈ 304 µM)
MIC [9]: 64 µg/mL (≈ 304 µM)
MIC [12]: 64 µg/mL (≈ 304 µM)
MIC [13]: 64 µg/mL (≈ 304 µM)
MIC [16]: 32 µg/mL (≈ 152 µM)
MIC [19]: 32 µg/mL (≈ 152 µM)

c1cc2c(cn1)NC1(CCCCC1)N=N2
MIC [15]: 128 µg/mL (≈ 633 µM)
MIC [20]: 32 µg/mL (≈ 158 µM)
MIC [2]: 128 µg/mL (≈ 633 µM)
MIC ([4]; Lodderomyces parapsilosis): 128 µg/mL (≈ 633 µM)
MIC [21]: 32 µg/mL (≈ 158 µM)
MIC [13]: 128 µg/mL (≈ 633 µM)
MIC [16]: 128 µg/mL (≈ 633 µM)

c1ccc2cc(-c3nnc4ccncc4n3)ccc2c1
MIC [15]: 128 µg/mL (≈ 496 µM)
MIC [8]: > 128 µg/mL
MIC [2]: 128 µg/mL (≈ 496 µM)
MIC [9]: > 128 µg/mL
MIC [12]: 128 µg/mL (≈ 496 µM)
MIC [13]: 128 µg/mL (≈ 496 µM)
MIC [16]: 128 µg/mL (≈ 496 µM)

Fc1ccccc1-c1nnc2ccncc2n1
MIC [15]: 32 µg/mL (≈ 141 µM)
MIC [8]: 32 µg/mL (≈ 141 µM)
MIC [2]: 16 µg/mL (≈ 70.7 µM)
MIC [9]: 16 µg/mL (≈ 70.7 µM)
MIC ([4]; Lodderomyces parapsilosis): 32 µg/mL (≈ 141 µM)
MIC [10]: 2 µg/mL (≈ 8.84 µM)
MIC [12]: 64 µg/mL (≈ 283 µM)
MIC [13]: 32 µg/mL (≈ 141 µM)
MIC [6]: 8 µg/mL (≈ 35.4 µM)
MIC [16]: 32 µg/mL (≈ 141 µM)

c1ccc(-c2nnc3ccccc3n2)cc1
MIC [15]: 128 µg/mL (≈ 618 µM)
MIC [8]: 128 µg/mL (≈ 618 µM)
MIC [2]: 128 µg/mL (≈ 618 µM)
MIC [9]: 128 µg/mL (≈ 618 µM)
MIC [3]: 64 µg/mL (≈ 309 µM)
MIC [13]: 64 µg/mL (≈ 309 µM)
MIC [16]: 128 µg/mL (≈ 618 µM)

Fc1ccc(-c2nnc3ccncc3n2)c(F)c1
MIC [15]: 16 µg/mL (≈ 65.5 µM)
MIC [3]: 2 µg/mL (≈ 8.19 µM)
MIC ([4]; Lodderomyces parapsilosis): 16 µg/mL (≈ 65.5 µM)
MIC [18]: 16 µg/mL (≈ 65.5 µM)
MIC [11]: 16 µg/mL (≈ 65.5 µM)
MIC [6]: 8 µg/mL (≈ 32.8 µM)
MIC [16]: 32 µg/mL (≈ 131 µM)

NYSTATIN
MIC [15]: 16 µg/mL
MIC [8]: > 128 µg/mL
MIC [22]: 16 µg/mL
MIC [2]: 16 µg/mL
MIC [9]: > 128 µg/mL
MIC [3]: 32 µg/mL
MIC [4]: 16 µg/mL
MIC [12]: 16 µg/mL
MIC [13]: 16 µg/mL
MIC [16]: 8 µg/mL

CC1N=Nc2ncccc2N1 (configuration not stated)
MIC [15]: 64 µg/mL (≈ 432 µM)
MIC [20]: 32 µg/mL (≈ 216 µM)
MIC ([4]; Lodderomyces parapsilosis): 64 µg/mL (≈ 432 µM)
MIC [23]: 8 µg/mL (≈ 54 µM)
MIC [13]: 64 µg/mL (≈ 432 µM)
MIC [16]: 64 µg/mL (≈ 432 µM)
MIC [19]: 32 µg/mL (≈ 216 µM)

C(=C\N1CCCCC1)/c1nnc2ccncc2n1
MIC [15]: 128 µg/mL (≈ 530 µM)
MIC [17]: 4 µg/mL (≈ 16.6 µM)
MIC [24]: 64 µg/mL (≈ 265 µM)
MIC ([4]; Lodderomyces parapsilosis): 128 µg/mL (≈ 530 µM)
MIC [6]: 16 µg/mL (≈ 66.3 µM)
MIC [25]: 64 µg/mL (≈ 265 µM)
MIC [16]: 128 µg/mL (≈ 530 µM)

CC1(C)N=Nc2ccncc2N1
MIC [15]: 128 µg/mL (≈ 789 µM)
MIC [2]: 128 µg/mL (≈ 789 µM)
MIC [3]: 128 µg/mL (≈ 789 µM)
MIC ([4]; Lodderomyces parapsilosis): 128 µg/mL (≈ 789 µM)
MIC [13]: 128 µg/mL (≈ 789 µM)
MIC [6]: 128 µg/mL (≈ 789 µM)
MIC [16]: 128 µg/mL (≈ 789 µM)

Cc1nc(C)c2nc(-c3ccc(F)cc3)nnc2c1NC(=O)c1ccccc1
MIC [15]: 128 µg/mL (≈ 343 µM)
MIC [2]: 128 µg/mL (≈ 343 µM)
MIC ([4]; Lodderomyces parapsilosis): 128 µg/mL (≈ 343 µM)
MIC [21]: 32 µg/mL (≈ 85.7 µM)
MIC [13]: 128 µg/mL (≈ 343 µM)
MIC [16]: 128 µg/mL (≈ 343 µM)
MIC [26]: 64 µg/mL (≈ 171 µM)
